# Results: ChEMBL document CHEMBL1159009, “Anti-influenza virus effect of some propolis constituents and their analogues (esters of substituted cinnamic acids)” (J Nat Prod, 1992)
# What was measured:
# [1] = Toxicity in hen chorioallantoic membrane assessed as maximum tolerable concentration causing no morphological changes; design: species or system Gallus gallus; conditions: chicken, read-out: Activity
# Procedure, shortened: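 Surviving chorioallantoic membrane cultures (membranes only) from 11-13-day-old embryonated hen's eggs were exposed to increasing concentrations and followed for 72 h. MTC was the highest concentration causing no morphological changes in the CAM.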
# Influenza A virus H3N2 [2] = experiment: microbe, parasite or virus in culture; type: functional, Influenza A virus (A/Hong Kong/1/1968(H3N2)), Chorioallantoic membrane; conditions: 48 h
# Influenza A virus = experiment: microbe, parasite or virus in culture; type: functional, Chorioallantoic membrane; conditions: A/Puerto Rico/8/1934(H1N1), 48 h
# [3] = Toxicity in hen egg assessed as maximum tolerable concentration causing no morphological changes; design: species or system Gallus gallus; conditions: chicken, read-out: Activity
# Influenza A virus H3N2 [4] = experiment: Antiviral activity against influenza A virus (A/Hong Kong/1/1968(H3N2)) infected in hen eggs assessed as hemagglutinination titre level at 5 mg/ml; type: functional
# Procedure, shortened: (§1)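 11-day-old embryonated hen's eggs received 0.2 ml of substance 1 h before infection with A/Hong Kong/1/68 (H3N2) from allantoic fluid. Read-out was the mean geometrical hemagglutination titer, compared with a virus control for each dose.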
# Influenza A virus H3N2 [5] = type: functional, Influenza A virus (A/Hong Kong/1/1968(H3N2)), Chorioallantoic membrane
# Influenza A virus H3N2 [6] = type: functional, Influenza A virus (A/Hong Kong/1/1968(H3N2)), Chorioallantoic membrane; remark: listed apart in the source
# Influenza A virus H3N2 [7] = type: functional, Influenza A virus (A/Hong Kong/1/1968(H3N2)), Chorioallantoic membrane; remark: listed apart in the source
# Influenza A virus H3N2 [8] = experiment: Antiviral activity against influenza A virus (A/Hong Kong/1/1968(H3N2)) infected in hen eggs assessed as hemagglutinination titre level at 2.5 mg/ml; type: functional; procedure, shortened: as §1
# Influenza A virus H3N2 [9] = type: functional, Influenza A virus (A/Hong Kong/1/1968(H3N2)), Chorioallantoic membrane; remark: listed apart in the source
# Influenza A virus H3N2 [10] = type: functional, Influenza A virus (A/Hong Kong/1/1968(H3N2)), Chorioallantoic membrane; remark: listed apart in the source
# Influenza A virus H3N2 [11] = type: functional, Influenza A virus (A/Hong Kong/1/1968(H3N2)), Chorioallantoic membrane; remark: listed apart in the source
# Influenza A virus H3N2 [12] = type: functional, Influenza A virus (A/Hong Kong/1/1968(H3N2)), Chorioallantoic membrane; remark: listed apart in the source
# Influenza A virus H3N2 [13] = experiment: Antiviral activity against influenza A virus (A/Hong Kong/1/1968(H3N2)) infected in hen eggs assessed as hemagglutinination titre level at 1 mg/ml; type: functional; procedure, shortened: as §1
Structure (SMILES),MNTC [1] [µg/mL],MIC (Influenza A virus H3N2 [2]) [µg/mL],MIC (Influenza A virus) [µg/mL],further results
CC(C)CCOC(=O)/C=C/c1ccc(O)c(O)c1,50,25,25,–
O=C(/C=C/c1ccc(O)c(O)c1)OCCc1ccccc1 [CAFFEIC ACID PHENETHYL ESTER],50,25,50,–
O=C(/C=C/c1ccc(O)c(O)c1)OCc1ccccc1 [BENZYL CAFFEATE],50,25,> 50,–
COc1cc(/C=C/C(=O)OCCC(C)C)ccc1O [ISOPENTYL FERULATE],400,50,> 200,MNTC [3]: 10000 µg/mL; Activity (Influenza A virus H3N2 [4]): 6.45; deltalog10CCID50 (Influenza A virus H3N2 [5]): 2; log10CCID50 (Influenza A virus H3N2 [6]): 3; deltalog10CCID50 (Influenza A virus H3N2 [7]): 2; Activity (Influenza A virus H3N2 [8]): 7.35; log10CCID50 (Influenza A virus H3N2 [9]): 1.5; log10CCID50 (Influenza A virus H3N2 [10]): 1.5; log10CCID50 (Influenza A virus H3N2 [11]): <1; deltalog10CCID50 (Influenza A virus H3N2 [12]): >2.5; Activity (Influenza A virus H3N2 [13]): 9.4
COc1cc(/C=C/C(=O)OCc2ccccc2)ccc1O [BENZYL FERULATE],50,> 50,> 50,–
COc1cc(/C=C/C(=O)OCCc2ccccc2)ccc1O,50,> 50,> 50,–
